Assay results from publication PMC4356685 (International Journal of Nanomedicine, 2015).

What was measured:
[1] = Toxicity in tumor-bearing mice; format: in vivo; conditions: PTX 10 mg/kg i.v. in 4T1 tumor-bearing BALB/c mice
[2] = test system: 4T1 cells; test: In vitro cytotoxicity, WST-8 assay; format: cell-based, mouse; conditions: 48 hours, WST-8, n=5
[3] = test system: 4T1 murine breast tumors; test: In vivo anticancer efficacy; conditions: 4T1 tumor-bearing BALB/c mice, PTX 10 mg/kg i.v. at days 10, 13, 16, 19
Summary of the method: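 Female BALB/c mice (4–6 weeks old) were inoculated subcutaneously in the left back, under anesthesia, with ~5×10^5 4T1 cells in PBS. Dosing began at a tumor volume of about 50–100 mm3: 10 mg/kg drug-equivalent by tail-vein injection on days 10, 13, 16 and 19 after inoculation, with a normal-saline control. Tumors (V = L×W²/2) and body weight were measured every 2 days until day 23. Survival was followed until death from tumor growth or treatment.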

[4] = Pharmacokinetic studies in rats; format: in vivo, Sprague Dawley (SD) rats
Summary of the method: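 Female SD rats (200±20 g), three per group, received a single tail-vein injection in 0.9% saline (10 mg/kg drug-equivalent). Retro-orbital blood was taken at 5, 15 and 30 min and at 1, 1.5, 2, 4, 7, 10 and 24 h into heparinized tubes. Plasma was stored at −20°C, extracted, redissolved in acetonitrile, filtered and quantified by HPLC against spiked-plasma standard curves. Parameters came from a two-compartment model fit.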

[5] = Sprague-Dawley, rat, plasma, iv, 10 mg/kg
[6] = rats, i.v. tail vein, 10 mg/kg of PTX, two-compartment model

SMILES: CC(=O)O[C@H]1C(=O)[C@@]2(C)[C@H]([C@H](OC(=O)c3ccccc3)[C@]3(O)C[C@H](OC(=O)[C@H](O)[C@@H](NC(=O)c4ccccc4)c4ccccc4)C(C)=C1C3(C)C)[C@]1(OC(C)=O)CO[C@@H]1C[C@@H]2O [Free PTX, paclitaxel]
- acute toxicity / deaths after intravenous injection [1]: some deaths were observed a few minutes after the injection
- cytotoxicity (cell viability) compared with other formulations [2]: stronger inhibition effects compared to the PEGylated nanoparticles
- median survival time [3]: 31 days
- tumor inhibition rate ([3]; n=8): 32.5%
- AUC(0-inf) [4, 5]: 49200 ± 16900 ng·h/mL
- AUC(0-t) [4, 5]: 46600 ± 16800 ng·h/mL
- clearance [4, 5]: 8.5 mL/min/kg
- k el [4, 5]: 0.000511 s⁻¹
- K12 (transfer rate constant from central to periphery compartment) [4, 6]: 0.45 ± 0.33 h⁻¹
- K21 (transfer rate constant from periphery to central compartment) [4, 6]: 0.55 ± 0.24 h⁻¹
- V1 (volume of central compartment) [4, 6]: 0.28 ± 0.02 L/kg
- V2 (volume of periphery compartment) [4, 6]: 0.21 ± 0.12 L/kg
